Bioassay records: PubChem BioAssay, The Scripps Research Institute Molecular Screening Center
Most compounds without a hit are left out; they make up all but 3.1% or so of the library.
GPR7 antagonist: blocks human GPR7 receptor signaling. P48145. GPR7-expressing cells, fluorescence antagonist assay. inhibition, % at 4.4 µM. 290,000 tested, 1.1% active; in the data active = inhibition above about 16%, passing the limit was not always enough;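 also: cells stimulated with the agonist NPW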
OX1R antag-1: antagonists of human orexin 1 receptor (OX1R) | inhibition, % at 6.6 µM | OX1R-expressing cells, FRET antagonist read-out | 330,000 tested, 1.8% active; in the data active = inhibition mostly above about 38%, no sharp cut-off; inactive = mostly below about 40%
Target sequence (O43613 whole entry, looked up): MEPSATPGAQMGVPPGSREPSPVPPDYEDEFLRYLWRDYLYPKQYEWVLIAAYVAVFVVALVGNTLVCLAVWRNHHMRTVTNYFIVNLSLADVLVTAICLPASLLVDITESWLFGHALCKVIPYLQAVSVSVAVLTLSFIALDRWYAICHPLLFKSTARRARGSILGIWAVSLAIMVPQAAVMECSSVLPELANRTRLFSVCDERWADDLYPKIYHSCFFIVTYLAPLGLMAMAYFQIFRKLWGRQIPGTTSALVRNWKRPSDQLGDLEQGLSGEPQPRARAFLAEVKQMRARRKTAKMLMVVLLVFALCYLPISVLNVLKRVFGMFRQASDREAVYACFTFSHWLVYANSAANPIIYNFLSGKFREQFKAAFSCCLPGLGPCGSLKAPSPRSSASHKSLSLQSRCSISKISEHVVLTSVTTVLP
GalR3 antagonist: blocks the human galanin receptor 3; O60755; inhibition, % at 3 µM; 360,000 tested, 0.44% active; HEK293 GalR3-CNG cAMP membrane potential fluorescence; galR3 body fused to GalR1 C-terminus;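 active = inhibition above the screen-wide average plus 3 SD, cut at about 13% in these data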;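 also: forskolin and galanin both at EC90 stimulate the cells; cAMP rise reported by CNG channel membrane potential dye signal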
OX1R antag-2: antagonists of human orexin 1 receptor | O43613 | CHO/OX1R cells, Fluo-8 calcium fluorescence, orexin A | inhibition, % at 5 µM | 330,000 tested, 0.43% active;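 active = inhibition above its plate's threshold, mean inhibition of all tested compounds on the plate plus 3 SD, cut at about 37% in these data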
CHO parental Ca: counter-screen for OX1R antagonists: effect in parental CHO cells; 330,000 tested, 0.63% active; parental CHO-K1, ATP-induced calcium, Fluo-8 fluorescence; inhibition, % at 5.6 µM;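 active = inhibition above that plate's mean sample inhibition plus 3 SD, cut at about 26% in these data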
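Assay system: untransfected parental CHO cell line. Also added: ATP agonist challenge. Dosing: one dose, 5.6 µM nominal. Measured by: Fluo-8 fluorescence. Read-out: % inhibition. Benchmarks: ATP wells versus no-ATP DMSO wells. Repeats: no replicates.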
OX1R HTRF conf: confirmation of human orexin 1 receptor antagonists, HTRF format; shares compounds with OX1R antag-1; 1,800 tested, 49% active; AID 492964; inhibition, % at 6.6 µM; OX1R-expressing cells, HTRF antagonist assay; in the data active = inhibition above about 55%;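 also: CHO cells expressing OX1R stimulated with orexin A at about EC80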
CHO-K1 HTRF cnt: counter-screen for OX1R antagonists: effect in parental CHO-K1 cells. 1,800 tested, 48% active. inhibition, % at 6.6 µM. shares compounds with OX1R antag-1. HTRF counterscreen; in the data active = inhibition above about 17%
Each line names hits and unclear results; the compound was inactive in the other large screens (follow-up assays come after a bar, where shown).

O=C(CC1CCCC1)N[C@@H](Cc1cccnc1)C(=O)N1CCC[C@H]1C(=O)NC1CCCC1	none (no result: GPR7 antagonist, OX1R antag-1, OX1R antag-2, CHO parental Ca)
COC(=O)C1CCN(C2=C(NS(=O)(=O)c3ccc(Cl)cc3)C(=O)c3ccccc3C2=O)CC1	OX1R antag-1 98 | OX1R HTRF conf inactive | CHO-K1 HTRF cnt 59
COc1ccc(C2CCN(Cc3cccnc3)CC2O)cc1 (stereo unspecified)	OX1R antag-1 96 | OX1R HTRF conf inactive | CHO-K1 HTRF cnt inactive
CN(c1ccc(O)cc1)c1nc(O)c(C2=c3ccccc3=NC2=O)s1	OX1R antag-1 79 (no result: GPR7 antagonist) | OX1R HTRF conf inactive | CHO-K1 HTRF cnt inactive
COc1ccc(OC)c(Nc2nc(N)nc(-c3cc4ccccc4o3)n2)c1	OX1R antag-1 80 | OX1R HTRF conf inactive | CHO-K1 HTRF cnt inactive
COc1ccc(C(=O)Oc2cccc(Nc3ncnc4ccccc34)c2)cc1OC	OX1R antag-1 84 | OX1R HTRF conf inactive | CHO-K1 HTRF cnt inactive
COc1ccc(CN(Cc2ccccn2)C(=O)CN2C(=O)COc3ccccc32)cc1	none (no result: GalR3 antagonist)
CCOC(=O)N1CCN(C2=C(NS(=O)(=O)c3ccc(C)cc3)C(=O)c3ccccc3C2=O)CC1	OX1R antag-1 83 | OX1R HTRF conf 58 | CHO-K1 HTRF cnt 91
Cc1cc(C)nc(NC(=O)c2cc([N+](=O)[O-])cc([N+](=O)[O-])c2)n1	OX1R antag-1 111 | OX1R HTRF conf inactive | CHO-K1 HTRF cnt 68
CC1=NN(C(N)=S)C(=O)C1N=Nc1ccccc1C (stereo unspecified)	OX1R antag-1 96 | OX1R HTRF conf inactive | CHO-K1 HTRF cnt 17
CCc1ccc(N(CC(=O)N2CCOCC2)S(C)(=O)=O)cc1	none
Cn1c2ccccc2c(=O)c2cc(C#Cc3ccccn3)ccc21	OX1R antag-1 90 | OX1R HTRF conf 94 | CHO-K1 HTRF cnt inactive
COc1ccccc1C(=O)Oc1ccc2c(c1)O/C(=C\c1ccncc1)C2=O	OX1R antag-1 78 | OX1R HTRF conf inactive | CHO-K1 HTRF cnt inactive
O=S(=O)(O)c1cccc2c(N=Nc3ccc(O)c4ncccc34)cccc12	none (no result: GalR3 antagonist)
CCOCCCn1c(=NC(=O)c2cccnc2)c(C(=O)OCC)cc2c(=O)n3ccccc3nc21	OX1R antag-1 111 | OX1R HTRF conf 57 | CHO-K1 HTRF cnt 59
COC(=O)/C=c1/s/c(=C(/C#N)C(=O)N2CCOCC2)n(-c2ccccc2)c1=O	OX1R antag-1 118 | OX1R HTRF conf inactive | CHO-K1 HTRF cnt 49
Cn1c(=O)c2nc3ccccc3nc2n(C)c1=O	OX1R antag-1 160 | OX1R HTRF conf 92 | CHO-K1 HTRF cnt 95
O=C(c1ccccn1)N(CC1CCCO1)C1(C(=O)NC2CCCCC2)CCCCC1 (stereo unspecified)	none
O=C(NCc1ccccc1)[C@H]1CCCN1C(=O)[C@H]1CCCN1C(=O)c1cccc(F)c1	none (no result: GPR7 antagonist, OX1R antag-1, OX1R antag-2, CHO parental Ca)
COc1cc(/C=N/N2C(=O)CSC2=S)ccc1O	none
CC12CCC(=O)N1C(C(=O)N1CCN(c3cccc(Cl)c3)CC1)CS2 (stereo unspecified)	none (no result: GPR7 antagonist)
CN1C2=CC=CC=CC2=[N+](C)C12C=CC(=[N+]([O-])[O-])C=C2[N+](=O)[O-] (stereo unspecified)	OX1R antag-1 144 | OX1R HTRF conf 68 | CHO-K1 HTRF cnt 90
COc1ccc2c(c1)NC(c1cc(Cl)cc(Cl)c1O)c1cccn1-2 (stereo unspecified)	none (no result: OX1R antag-1, OX1R antag-2, CHO parental Ca)
C[C@@H]1ON(C)[C@H]2C[C@H]3c4cc(N5CCCCC5)ccc4CCN3C[C@@H]12	none (no result: GPR7 antagonist, OX1R antag-1, OX1R antag-2, CHO parental Ca)
CC1CCCCC1NC(=O)CN(C)S(=O)(=O)c1cccc2nsnc12 (stereo unspecified)	OX1R antag-1 84 | OX1R HTRF conf inactive | CHO-K1 HTRF cnt 24
N#CCCn1c2ccccc2c2nc3ccccc3nc21	OX1R antag-1 77 | OX1R HTRF conf 84 | CHO-K1 HTRF cnt inactive
Cc1[nH]nc2c1C(c1ccc(Br)cc1)N(c1ccccc1)C2=O (stereo unspecified)	none (no result: GPR7 antagonist, OX1R antag-1, OX1R antag-2, CHO parental Ca)
N#Cc1ccc(Cl)cc1NC(=O)CSc1cccc[n+]1[O-]	none (no result: GPR7 antagonist)
O=C(C1CCN(S(=O)(=O)c2ccccc2[N+](=O)[O-])CC1)N1CCOCC1	none
COc1cc2c(cc1O)CC[n+]1cc3c(OC)c(OC)ccc3cc1-2	OX1R antag-1 77 | OX1R HTRF conf inactive | CHO-K1 HTRF cnt 37
Cc1nc2ccccc2c2oc(C(=O)Nc3ccc4c(c3)OCCO4)cc12	OX1R antag-1 95 | OX1R HTRF conf 89 | CHO-K1 HTRF cnt inactive
COc1ccccc1NCCC(=O)O	none
C=CCNC(=S)N/N=C(\C)c1cccnc1	OX1R antag-1 104 | OX1R HTRF conf inactive | CHO-K1 HTRF cnt inactive
Cc1ccc(C)c(NC(=O)c2cc([N+](=O)[O-])cc([N+](=O)[O-])c2)c1	OX1R antag-1 80 | OX1R HTRF conf inactive | CHO-K1 HTRF cnt 41
Cc1oc2cc3oc(=O)c(CCC(=O)N(C)CC(=O)O)c(C)c3cc2c1C	none
Cc1cccc(NC(=O)C2CCCN(S(=O)(=O)c3cccc4nsnc34)C2)c1 (stereo unspecified)	OX1R antag-1 91 | OX1R HTRF conf 57 | CHO-K1 HTRF cnt inactive
O=C1CCN(Cc2ccc([N+](=O)[O-])cc2)CCN1[C@H](CO)c1ccccc1	none
COc1cc2c(cc1OC)-c1cc3ccc4c(c3c[n+]1CC2)OCO4	OX1R antag-1 79 | OX1R HTRF conf inactive | CHO-K1 HTRF cnt 75
CN1C2=CC=CC=CC2=[N+](C)C12C([N+](=O)[O-])=CC(=[N+]([O-])[O-])C=C2[N+](=O)[O-] (stereo unspecified)	none
O=[N+]([O-])c1ccc2c(c1)nc1n2CCN(CC2CCCO2)C1 (stereo unspecified)	OX1R antag-1 81 | OX1R HTRF conf inactive | CHO-K1 HTRF cnt 27
CCC(C)NC(=O)C(Cc1ccccc1)NS(=O)(=O)c1cccc2nsnc12 (stereo unspecified)	OX1R antag-1 153 | OX1R HTRF conf 55 | CHO-K1 HTRF cnt inactive
CCS(=O)(=O)Nc1cccc(C2=NN(S(=O)(=O)c3ccc(F)cc3)C(c3cccs3)C2)c1 (stereo unspecified)	none
Cc1ccc(S(=O)(=O)CCC(=O)Nc2cccc([N+](=O)[O-])c2)cc1	none
CCC1(C)N=c2c(c(=O)n(C)c(=O)n2C)=NO1 (stereo unspecified)	OX1R antag-1 123 | OX1R HTRF conf inactive | CHO-K1 HTRF cnt 26
COc1cccc(C2C3=C(CC(C)(C)CC3=O)Nc3cc4c(cc32)OCO4)c1 (stereo unspecified)	none
O=C1C=C(c2cccc3c2oc2ccccc23)CCC1	OX1R antag-1 81 (no result: GPR7 antagonist) | OX1R HTRF conf 60 | CHO-K1 HTRF cnt inactive
COc1cccc(OC)c1C(=O)OCC(=O)NCCNC(=O)COC(=O)c1c(OC)cccc1OC	none (no result: GPR7 antagonist, OX1R antag-1, OX1R antag-2, CHO parental Ca)
CCN(C(=O)COC(=O)CSc1ccc(C(N)=O)cc1[N+](=O)[O-])C1CCCCC1	none
O=C(NNC(=O)c1ccncc1)Nc1cccc([N+](=O)[O-])c1	none
COc1ccccc1NC(=O)c1nn(-c2cccc(C(F)(F)F)c2)ccc1=O	OX1R antag-1 82 | OX1R HTRF conf 66 | CHO-K1 HTRF cnt inactive
CN(C(=O)COC(=O)CSc1ccc(C(N)=O)cc1[N+](=O)[O-])C1CCS(=O)(=O)C1 (stereo unspecified)	OX1R antag-1 77 (no result: GPR7 antagonist) | OX1R HTRF conf inactive | CHO-K1 HTRF cnt 69
CCCn1ncc(CN2CCC(C(=O)Nc3cccc(-c4cccc(F)c4)c3)CC2)c1C	none
